Source: PMC7416570 (ACS chemical biology, 2020)
“Also recorded” adds a separate entry of the source. Where no end group is shown, it is not given here.

B1: mPD-1: extracellular domain of murine PD-1 (L25 to S157, C83S) with HA tag and His tag (protein)
chain: MALEVPNGPWRSLTFYPAWLTVSEGANATFTCSLSNWSEDLMLNWNRLSPSNQTEKQAAFSNGLSQPVQDARFQIIQLPNRHDFHMNILDTRRNDSGIYLCGAISLHPKAKIEESPGAELVVTERILETSTRYPS
modifications: left off: HA tag (…), C-terminal, kept | His tag, C-terminal, state not stated

What was measured:
hPD-L1 [1] = biological target: T1, hPD-L1 (Homo sapiens, UniProt Q9NZQ7); assay: Radiolabeled binding assay on immobilized hPD-L1; conditions: for effect of mutation on hPD-L1 binding (alanine scanning): [35S]-labeled SPAM variants, binding normalized to [35S]-SPAM, n=3
[2] = Serum stability of [35S]-SPAM read out by binding to hPD-L1; assay type: in vitro ADME; conditions: [35S]-labeled SPAM, 25% human serum, 37 °C, up to eight hours
hPD-L1/mPD-1 interaction = hPD-L1/mPD-1 interaction (Homo sapiens, UniProt Q9NZQ7); assay: ELISA/IP assay of the hPD-L1/mPD-1 interaction; assay type: biochemical; conditions: 10 μM SPAM, hPD-L1 and mPD-1 100 nM
hPD-L1 [3] = biological target: T1, hPD-L1; assay: Radiolabeled binding assay on immobilized hPD-L1*; conditions: radioactive binding assay
Outline: (§1)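 Peptide mRNA was translated in rabbit reticulocyte lysate with [35S]-methionine (2 μCi per 10 pmol template, 30 °C, 1 h). The resulting fusions were purified on oligo-dT agarose and tested for pull-down by the immobilized target protein, read as bead-retained radioactivity.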

[4] = biological target: hPD-L1 expressed on CHO-hPD-L1 cells (Homo sapiens, UniProt Q9NZQ7); assay: Antibody competition by flow cytometry, CHO-hPD-L1; assay type: cell-based; conditions: pre-treatment 0–20 μM
hPD-L2* = biological target: T2, hPD-L2* (Homo sapiens, UniProt Q9BQ51); assay: Radiolabeled binding assay on immobilized hPD-L2*; conditions: radioactive binding assay
T2 sequence (Q9BQ51 20-220): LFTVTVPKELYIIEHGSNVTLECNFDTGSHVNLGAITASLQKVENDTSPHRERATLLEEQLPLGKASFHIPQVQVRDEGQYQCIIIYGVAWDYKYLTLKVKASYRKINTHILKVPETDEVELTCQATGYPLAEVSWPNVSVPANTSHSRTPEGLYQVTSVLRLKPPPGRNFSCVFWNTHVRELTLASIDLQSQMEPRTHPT
Outline: as §1

mPD-L1 = mPD-L1 (Mus musculus, UniProt Q9EP73); assay: Radiolabeled binding assay on immobilized mPD-L1; conditions: radioactive binding assay
mPD-L1, sequence (Q9EP73 19-239 limits assumed): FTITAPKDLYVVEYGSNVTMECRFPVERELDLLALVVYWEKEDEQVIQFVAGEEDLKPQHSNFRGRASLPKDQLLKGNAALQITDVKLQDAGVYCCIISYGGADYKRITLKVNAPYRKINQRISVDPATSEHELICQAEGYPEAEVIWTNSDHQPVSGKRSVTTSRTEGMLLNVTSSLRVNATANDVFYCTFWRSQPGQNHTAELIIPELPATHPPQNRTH
Outline: as §1

hPD-L1 [5] = biological target: T1, hPD-L1; conditions: read-out: previously reported KD values PD-1/hPD-L1; cited from earlier work

Molecule | effect of mutation on hPD-L1 binding (alanine scanning) (hPD-L1 [1]) | other results
H16A: SPAM variant with alanine substituted at position 16 (MPIFLDHILNKFWILAYAGSGSSG; also: [35S]-labeled methionine, peptide-RNA fusion) | completely abolished | 
N10A: SPAM variant with alanine substituted at position 10 (MPIFLDHILAKFWILHYAGSGSSG; also: [35S]-labeled methionine, peptide-RNA fusion) | completely abolished | 
L15A: SPAM variant with alanine substituted at position 15 (MPIFLDHILNKFWIAHYAGSGSSG; also: [35S]-labeled methionine, peptide-RNA fusion) | completely abolished | 
F12A: SPAM variant with alanine substituted at position 12 (MPIFLDHILNKAWILHYAGSGSSG; also: [35S]-labeled methionine, peptide-RNA fusion) | completely abolished | 
I3A: SPAM variant with alanine substituted at position 3 (MPAFLDHILNKFWILHYAGSGSSG; also: [35S]-labeled methionine, peptide-RNA fusion) | little or no significant influence | 
P2A: SPAM variant with alanine substituted at position 2 (MAIFLDHILNKFWILHYAGSGSSG; also: [35S]-labeled methionine, peptide-RNA fusion) | decreased levels of hPD-L1 binding | 
I14A: SPAM variant with alanine substituted at position 14 (MPIFLDHILNKFWALHYAGSGSSG; also: [35S]-labeled methionine, peptide-RNA fusion) | completely abolished | 
H7A: SPAM variant with alanine substituted at position 7 (MPIFLDAILNKFWILHYAGSGSSG; also: [35S]-labeled methionine, peptide-RNA fusion) | completely abolished | 
I8A: SPAM variant with alanine substituted at position 8 (MPIFLDHALNKFWILHYAGSGSSG; also: [35S]-labeled methionine, peptide-RNA fusion) | little or no significant influence | 
W13A: SPAM variant with alanine substituted at position 13 (MPIFLDHILNKFAILHYAGSGSSG; also: [35S]-labeled methionine, peptide-RNA fusion) | completely abolished | 
C#CC[C@H](NC(=O)CNC(=O)[C@H](CO)NC(=O)[C@H](C)NC(=O)[C@H](Cc1ccc(O)cc1)NC(=O)[C@H](Cc1c[nH]cn1)NC(=O)[C@H](CC(C)C)NC(=O)[C@@H](NC(=O)[C@H](Cc1c[nH]c2ccccc12)NC(=O)[C@H](Cc1ccccc1)NC(=O)[C@H](CCCCN)NC(=O)[C@H](CC(N)=O)NC(=O)[C@H](CC(C)C)NC(=O)[C@@H](NC(=O)[C@H](Cc1c[nH]cn1)NC(=O)[C@H](CC(=O)O)NC(=O)[C@H](CC(C)C)NC(=O)[C@H](Cc1ccccc1)NC(=O)[C@@H](NC(=O)[C@@H]1CCCN1C(=O)[C@@H](N)CCSC)[C@@H](C)CC)[C@@H](C)CC)[C@@H](C)CC)C(N)=O (stereo in doubt) [SPAM] |  | loss of binding to hPD-L1 after incubation in human serum [2]: ~ 25%; [35S]-labeled SPAM binding to immobilized hPD-L1 (hPD-L1 [1]; 75 pmol hPD-L1 on streptavidin agarose, 4 °C, 1 h): efficiently pulled-down; disruption of PD-1 binding to hPD-L1 at 10 μM (hPD-L1/mPD-1 interaction): almost completely disrupted; [35S]-labeled SPAM binding to hPD-L1* (hPD-L1 [3]): captured; blocking of Fluorescein-16373 binding to CHO-hPD-L1 ([4]; 50 nM FAM-16373, flow cytometry): blocking; blocking of Fluorescein-16377 binding to CHO-hPD-L1 ([4]; 50 nM FAM-16377, flow cytometry): blocking; [35S]-labeled SPAM binding to hPD-L2* (hPD-L2*): no significant binding; also recorded: essentially no binding; [35S]-labeled SPAM binding to mPD-L1 (mPD-L1): no significant binding; also recorded: not pulled-down; also recorded: essentially no binding
A18: SPAM variant with glycine substituted for alanine at position 18 (MPIFLDHILNKFWILHYGGSGSSG; also: [35S]-labeled methionine, peptide-RNA fusion) | completely abolished | 
MRIFAVFIFMTYWHLLNA [hPD-L1 signal peptide, reference compound] |  | binding of hPD-L1 signal peptide-mRNA fusion to hPD-L1 beads (hPD-L1 [1]; streptavidin agarose beads loaded with 1.1 μM hPD-L1 (1,100 pmol)): some binding
F4A: SPAM variant with alanine substituted at position 4 (MPIALDHILNKFWILHYAGSGSSG; also: [35S]-labeled methionine, peptide-RNA fusion) | little or no significant influence | 
K11A: SPAM variant with alanine substituted at position 11 (MPIFLDHILNAFWILHYAGSGSSG; also: [35S]-labeled methionine, peptide-RNA fusion) | completely abolished | 
L9A: SPAM variant with alanine substituted at position 9 (MPIFLDHIANKFWILHYAGSGSSG; also: [35S]-labeled methionine, peptide-RNA fusion) | little or no significant influence | 
L5A: SPAM variant with alanine substituted at position 5 (MPIFADHILNKFWILHYAGSGSSG; also: [35S]-labeled methionine, peptide-RNA fusion) | little or no significant influence | 
D6A: SPAM variant with alanine substituted at position 6 (MPIFLAHILNKFWILHYAGSGSSG; also: [35S]-labeled methionine, peptide-RNA fusion) | completely abolished | 
B1 |  | Kd (hPD-L1 [5]): 4 to 8 µM
